Measurements taken from PubChem BioAssay AID588478 (ICCB-Longwood Screening Facility, Harvard Medical School, 2011).
The campaign covered roughly 330,000 compounds. About 1,100 (0.33%) were called active.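 The calls were made as follows: active = mean inhibition over replicate wells above about 20% (limit read from the data); inactive = the rest.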 The entries come from a sample that favours actives as a whole.

What follows are molecules tested against Ubiquitin carboxyl-terminal hydrolase isozyme L5 (Homo sapiens) (UniProt Q9Y5K5) (assay: inhibitors of human UCH37 deubiquitinase, primary screen, biochemical, Ub-AMC cleavage, fluorescence (AID 588478;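 also: 0% = compound-free wells with enzyme and 100% = wells lacking proteasome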)). Conditions: purified proteasome/UCH37, Ub-AMC cleavage fluorescence; stronger effect = higher value; concentration not given here.
Ubiquitin carboxyl-terminal hydrolase isozyme L5 (Homo sapiens), sequence (Q9Y5K5 whole entry, looked up): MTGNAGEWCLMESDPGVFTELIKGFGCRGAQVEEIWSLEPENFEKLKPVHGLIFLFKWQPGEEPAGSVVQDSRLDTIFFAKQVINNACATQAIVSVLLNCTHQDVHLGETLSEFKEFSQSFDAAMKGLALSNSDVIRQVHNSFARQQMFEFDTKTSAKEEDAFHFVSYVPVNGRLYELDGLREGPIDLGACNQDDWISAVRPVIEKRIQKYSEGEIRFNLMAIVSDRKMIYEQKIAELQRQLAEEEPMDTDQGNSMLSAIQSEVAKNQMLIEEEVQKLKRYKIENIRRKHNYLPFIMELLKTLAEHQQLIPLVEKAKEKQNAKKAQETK
In short: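 Reagent: Ub-AMC substrate; assay system: Proteasome-associated human UCH37 deubiquitinase; controls: no-proteasome and no-compound wells; read-out: % inhibition of Ub-AMC cleavage fluorescence; timing: 30 min preincubation with enzyme, 25 min cleavage at room temperature; signal: AMC fluorescence from Ub-AMC cleavage, excitation 355 nm, emission 460 nm; buffer or medium: Tris-HCl pH 7.4 plus ovalbumin, ATP-MgCl2, DTT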

| SMILES | inhibition |
| --- | --- |
| CCOC(=O)c1cccc(NC(=O)CCn2nnc3ccccc32)c1 | 0.741% (inactive) |
| CSc1cc(C=NO)c(SC)s1 | 3.15% (inactive) |
| COc1cccc(C2/C(=C(/O)c3ccc(F)cc3)C(=O)C(=O)N2CCN(C)C)c1 (centres undefined) | 26.3% (active) |
| O=C(NN=C(c1ccccc1)c1cccnc1)c1ccc(O)cc1 | 4.07% (inactive) |
| Cc1ccc(NC(=O)N2CCC(c3nc4c(nnn4Cc4c(F)cccc4Cl)c(=O)[nH]3)CC2)cc1 | 1.34% (inactive) |
| O=C(NN=Cc1cccs1)c1cc(-c2ccc(Cl)s2)[nH]n1 | 4.08% (inactive) |
| Cc1cc(C)nc(SCC(=O)N(C)C)n1 | 4.9% (inactive) |
| O=C1C(Cl)=C(N2CCOCC2)C(=O)N1c1ccccc1 | 3.48% (inactive) |
| O=C(c1ccc2c(c1)OCO2)N1CCN(C(=O)c2ccco2)CC1 | 0.962% (inactive) |
| Cc1ccc(-c2csc(N3CCN(c4cc5c(cc4Cl)nc(-c4ccncc4)n5CCOCCO)CC3)n2)cc1 | -1.15% (inactive) |
| O=C1NNC(c2ccccc2)=N/C1=C\c1ccc(Cl)cc1 | 21.1% (active) |
| COc1ccc(CC(=O)Nc2cccc(C(C)=NNC(=O)c3cccc([N+](=O)[O-])c3)c2)cc1 | 2.24% (inactive) |
| COC1(C2=NCCN2)COc2ccccc2O1 (centres undefined) | 22.9% (active) |
| Cc1cc(Nc2ccc(N3CCOCC3)cc2)c2cccc(C)c2n1 | 9.4% (inactive) |
| CCC(=NNC(=O)Cc1ccc(Br)cc1)c1cccs1 | 0.706% (inactive) |
| Cc1nn(-c2ccccc2)c(C)c1C=NNC(=O)c1cccs1 | 2.82% (inactive) |
| O=C(c1ccc(-n2cnnn2)cc1)N1CCN(C(c2ccccc2)c2ccccc2)CC1 | 26.6% (active) |
| O=C(NN=Cc1sc(N2CCCCC2)nc1-c1cccs1)C1CC1 | -4.87% (inactive) |
| CN(C)c1nc(NN=Cc2c[nH]c3ccccc23)nc(N2CCOCC2)n1 | 5.58% (inactive) |
| CCOC(=O)CNC(=O)N1c2ccccc2Sc2ccccc21 | 5.96% (inactive) |
| Cc1cc(C)n(C(=O)C(C#N)=NNc2cc(Cl)cc(Cl)c2)n1 | 7.62% (inactive) |
| CC(OC(=O)c1c(F)cccc1F)C(=O)NCCC1=CCCCC1 (centres undefined) | 29% (active) |
| CNC(=O)C(C#N)=c1sc(=CC(=O)OC)c(=O)n1-c1ccccc1 | 3.97% (inactive) |
| COc1ccccc1Oc1ccc(N/C=C2/CCCC2=O)cc1 | 3.61% (inactive) |
